Measured values as given in ChEMBL document CHEMBL3352485 (J Med Chem, 2014).
Activity calls are given as the source filed them. The rule behind the calls is not given here. Where a SMILES comes first, the peptide text is derived from it. [ ]: non-standard residue; d: D form. Arg(Me) = CNC(=N)NCCC[C@H](N)C(=O)O; azaGly = NNC(=O)O

Tests used:
KiSS-1 receptor [1] = target: T1, KiSS-1 receptor (Rattus norvegicus, UniProt Q924U1); assay: Agonist activity at rat KISS1R transfected in CHO cells assessed as intracellular calcium flux after 24 hrs by functional FLIPR assay; type: cell-based
[2] = Tmax in Sprague-Dawley rat at 1 mg/kg, sc after 24 hrs by LC-MS/MS analysis; type: ADME, organism-based; design: dose 1 mg/kg, route subcutaneous; settings: in vivo
How it was run: (§1)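 Single subcutaneous dose of 1 mg/kg in male Crl:CD(SD) rats, n = 3 per group. Blood was sampled from 5 min to 24 h (5, 10, 15, 30 min; 1, 2, 4, 8, 24 h). Plasma was deproteinized with formic acid/methanol and acetonitrile, and peptide levels were measured by LC-MS. Noncompartmental analysis per animal gave Cmax, Tmax, AUC0-24h, MRT and BA; values are mean ± SD (n = 3).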

Canis familiaris = organism: Canis familiaris; assay: Toxicity in dog; type: organism-based, Canis lupus familiaris; settings: in vivo
[3] = Stability of the compound in aqueous solution assessed as residual ratio at pH 5 up to 2 weeks by HPLC analysis relative to initial level; type: physicochemical
How it was run: (§2)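 Peptides in aqueous solution at pH 1.2 (JP1, containing 10% acetonitrile), 3, 5 or 7 were kept in the dark at 37 °C for up to 2 weeks. Peptide remaining was quantified from HPLC peak area, with detection at 230–280 nm. The residual ratio (stability index) was expressed relative to the time-0 amount, taken as 100%.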

[4] = Bioavailability in Sprague-Dawley rat at 1 mg/kg, sc after 24 hrs by LC-MS/MS analysis; type: ADME, organism-based; settings: in vivo; how it was run: as §1
Rattus norvegicus [5] = organism: Rattus norvegicus; assay: Toxicity in rat; type: organism-based; settings: in vivo
KiSS-1 receptor [6] = target: T2, KiSS-1 receptor (Homo sapiens, UniProt Q969F8); assay: Displacement of radioligand from human KISS1R transfected in CHO cells; type: cell-based
How it was run: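 Binding used membrane fractions prepared from CHO cells expressing recombinant human KISS1R.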

[7] = AUC (0 to 24 hrs) in Sprague-Dawley rat at 1 mg/kg, iv after 24 hrs by LC-MS/MS analysis; type: ADME, organism-based; design: time < 24 hr, dose 1 mg/kg, route intravenous; settings: plasma
How it was run: (§3)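 Male Crl:CD(SD) rats (3 per group) got a single intravenous dose of 1 mg/kg. Blood was drawn at 5, 10, 15 and 30 min and at 1, 2, 4, 8 and 24 h. Plasma proteins were removed with 0.2% formic acid/methanol and acetonitrile, and the supernatant was treated with 0.4% formic acid. Peptide was quantified by LC-MS. Noncompartmental parameters were derived per rat, reported as mean ± SD (n = 3).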

Rattus norvegicus [8] = assay: Testosterone-suppressive activity in Crl:CD(SD) rat assessed as number of animal with plasma testosterone level below the limit of detection at 0.03 mol/hr, sc through osmotic pumps measured after 6 days by RIA; type: functional
Rattus norvegicus [9] = assay: Testosterone-suppressive activity in Crl:CD(SD) rat assessed as number of animal with plasma testosterone level below the limit of detection at 0.05 mol/hr, sc through osmotic pumps measured after 6 days by RIA; type: functional
[10] = AUC (0 to 24 hrs) in Sprague-Dawley rat at 1 mg/kg, sc after 24 hrs by LC-MS/MS analysis; type: ADME, organism-based; design: time < 24 hr, dose 1 mg/kg, route subcutaneous; settings: plasma; how it was run: as §1
KiSS-1 receptor [11] = target: T1, KiSS-1 receptor; assay: Displacement of radioligand from rat KISS1R transfected in CHO cells; type: cell-based
[12] = Stability of the compound in aqueous solution (JP1) assessed as residual ratio at pH 1.2 up to 1 week by HPLC analysis relative to initial level; type: physicochemical; how it was run: as §2
[13] = Cmax in Sprague-Dawley rat at 1 mg/kg, sc after 24 hrs by LC-MS/MS analysis; type: ADME, organism-based; design: dose 1 mg/kg, route subcutaneous; settings: in vivo; how it was run: as §1
[14] = Stability of the compound in aqueous solution assessed as residual ratio at pH 5 up to 1 week by HPLC analysis relative to initial level; type: physicochemical; how it was run: as §2
[15] = Stability of the compound in aqueous solution assessed as residual ratio at pH 3 up to 1 week by HPLC analysis relative to initial level; type: physicochemical; how it was run: as §2
Rattus norvegicus [16] = assay: Testosterone-suppressive activity in Crl:CD(SD) rat assessed as number of animal with plasma testosterone level below the limit of detection […], sc through osmotic pumps measured after 6 days by RIA; type: functional
Rattus norvegicus [17] = assay: Stimulation of testosterone release in Crl:CD(SD) rat assessed as testosterone AUC (0 to 4 hrs) at 0.01 to 1 nmol/kg, sc single dose; type: functional, organism-based
[18] = Stability of the compound in aqueous solution (JP1) assessed as residual ratio at pH 1.2 up to 2 weeks by HPLC analysis relative to initial level; type: physicochemical; how it was run: as §2
Rattus norvegicus [19] = assay: Testosterone-suppressive activity in Crl:CD(SD) rat assessed as plasma testosterone level below the limit of detection at 10 to 100 pmol/hr, sc continuous administration through osmotic pumps measured up to 1 week by RIA; type: functional, organism-based
How it was run: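 Peptide in 50% DMSO was diluted in distilled water to 10, 30 or 100 μM pump solutions, giving 10–100 pmol/h by subcutaneous ALZET osmotic pump in male Crl:CD(SD) rats (n = 5). Vehicle served as control. Plasma testosterone was measured by RIA after 1 or 4 weeks, with values below 0.04 ng/mL set to 0.04. Results are mean ± SD of five rats, tested by one-tailed Shirley–Williams test versus vehicle.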

[20] = C5min in Sprague-Dawley rat at 1 mg/kg, iv after 5 mins by LC-MS/MS analysis; settings: in vivo, read-out: Cmin
KiSS-1 receptor [21] = target: T2, KiSS-1 receptor; assay: Agonist activity at human KISS1R transfected in CHO cells assessed as intracellular calcium flux after 24 hrs by functional FLIPR assay; type: cell-based
How it was run: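 CHO cells stably expressing human KISS1R were seeded at 15 000 cells/mL, cultured 24 h, then loaded with fluo-3 for 1 h at 37 °C in HBSS/HEPES (pH 7.4) with probenecid and FBS. Cells were washed in HBSS with 2.5 mM probenecid. Peptides came from 1 mM DMSO stocks diluted in buffer containing probenecid, 0.2% BSA and 0.1% CHAPS. Fluorescence was recorded on FLIPR for 3 min; peak counts over 0–180 s gave agonist activity.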

[22] = Volume of distribution at steady state in Sprague-Dawley rat at 1 mg/kg, iv after 24 hrs by LC-MS/MS analysis; type: ADME, organism-based; design: dose 1 mg/kg, route intravenous; settings: in vivo, read-out: Vdss; how it was run: as §3
[23] = Total clearance in Sprague-Dawley rat at 1 mg/kg, iv after 24 hrs by LC-MS/MS analysis; type: ADME, organism-based; design: dose 1 mg/kg, route intravenous; settings: in vivo; how it was run: as §3
Rattus norvegicus [24] = assay: Stimulation of LH release in Crl:CD(SD) rat assessed as LH AUC (0 to 4 hrs) at 0.01 to 1 nmol/kg, sc single dose relative to metastin; type: functional
[25] = Stability of the compound in aqueous solution assessed as residual ratio at pH 7 up to 2 weeks by HPLC analysis relative to initial level; type: physicochemical; how it was run: as §2
[26] = Stability of the compound in aqueous solution assessed as residual ratio at pH 7 up to 1 week by HPLC analysis relative to initial level; type: physicochemical; how it was run: as §2
[27] = Mean residence time in Sprague-Dawley rat at 1 mg/kg, sc after 24 hrs by LC-MS/MS analysis; type: ADME, organism-based; design: dose 1 mg/kg, route subcutaneous; settings: in vivo; how it was run: as §1
[28] = Stability of the compound in aqueous solution assessed as residual ratio at pH 3 up to 2 weeks by HPLC analysis relative to initial level; type: physicochemical; how it was run: as §2
[29] = Mean residence time in Sprague-Dawley rat at 1 mg/kg, iv after 24 hrs by LC-MS/MS analysis; type: ADME, organism-based; design: dose 1 mg/kg, route intravenous; settings: in vivo; how it was run: as §3

T1 sequence (Q924U1 whole entry): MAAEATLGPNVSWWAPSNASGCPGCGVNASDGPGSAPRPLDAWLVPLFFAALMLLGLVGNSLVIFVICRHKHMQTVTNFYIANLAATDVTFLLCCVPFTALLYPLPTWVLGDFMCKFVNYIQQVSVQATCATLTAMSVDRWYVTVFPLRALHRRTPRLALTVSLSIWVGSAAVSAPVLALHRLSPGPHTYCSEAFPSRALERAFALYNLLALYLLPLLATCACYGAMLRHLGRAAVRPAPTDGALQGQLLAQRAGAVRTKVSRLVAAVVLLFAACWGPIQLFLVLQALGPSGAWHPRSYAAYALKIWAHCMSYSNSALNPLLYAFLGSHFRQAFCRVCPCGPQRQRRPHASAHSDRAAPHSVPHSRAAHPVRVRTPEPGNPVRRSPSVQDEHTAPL
T2 sequence (Q969F8 whole entry): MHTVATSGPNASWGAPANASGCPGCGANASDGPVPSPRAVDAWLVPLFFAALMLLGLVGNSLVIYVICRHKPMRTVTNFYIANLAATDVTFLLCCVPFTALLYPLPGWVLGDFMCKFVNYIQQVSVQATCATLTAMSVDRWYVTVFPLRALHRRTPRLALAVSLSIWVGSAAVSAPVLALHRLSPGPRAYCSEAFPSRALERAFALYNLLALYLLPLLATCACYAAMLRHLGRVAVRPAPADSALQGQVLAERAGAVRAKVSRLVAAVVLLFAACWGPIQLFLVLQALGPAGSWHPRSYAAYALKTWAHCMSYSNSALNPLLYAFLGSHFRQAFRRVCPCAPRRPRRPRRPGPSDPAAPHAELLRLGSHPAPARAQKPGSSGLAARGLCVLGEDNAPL

- EC50 (KiSS-1 receptor [1]): 1300 pM
- Tmax [2]: 11.4 min
- remaining at 336 h [3]: 93.6%
- bioavailability [4]: 9.4%
- Ki (KiSS-1 receptor [6]): 36 pM
- AUC(0-t) at 24 h [7]: 1220 ng·h/mL
- AUC(0-t) at 24 h [10]: 115 ng·h/mL
- Ki (KiSS-1 receptor [11]): 69 pM
- remaining at 168 h [12]: 55.6%
- Cmax [13]: 100 ng/mL
- remaining at 168 h [14]: 95.9%
- remaining at 168 h [15]: 97.7%
- remaining at 336 h [18]: 28.8%
- concentration at 5 min [20]: 2510 ng/mL
- EC50 (KiSS-1 receptor [21]): 330 pM
- Vd [22]: 0.562 L/kg
- clearance [23]: 13.7 mL/min/kg
- remaining at 336 h [25]: 66.4%
- remaining at 168 h [26]: 79.7%
- MRT [27]: 51.6 min
- remaining at 336 h [28]: 95.6%
- MRT [29]: 41.4 min
SMILES: CNC(=N)NCCC[C@H](NC(=O)[C@H](CC(C)C)NC(=O)NNC(=O)[C@H](Cc1ccccc1)NC(=O)[C@@H](NC(=O)[C@H](CC(N)=O)NC(=O)[C@@H](Cc1c[nH]c2ccccc12)NC(=O)[C@@H](Cc1ccc(O)cc1)NC(C)=O)[C@@H](C)O)C(=O)N[C@@H](Cc1c[nH]c2ccccc12)C(N)=O (Ac-[dY][dW]NTF[azaGly]L[Arg(Me)]W-NH2)
- Activity (Canis familiaris): Non-toxic
- Activity (Rattus norvegicus [5]): Non-toxic
- Activity (Rattus norvegicus [8]): 4%
- Activity (Rattus norvegicus [9]): 5%
- Activity (Rattus norvegicus [16]): 0 animals
- Activity (Rattus norvegicus [17]): Active
- inhibition (Rattus norvegicus [19]): Active
- fold change (FC) (Rattus norvegicus [24]): 100
